Rows were chosen to be rich in hits. Some 2.6% of all compounds tested hit in one or more screens of this group.
HIV Env fusion: inhibitors of HIV-1 Env-driven cell-cell fusion, primary screen, HeLa-JRFL effector, CEM21 target cells, luciferase; inhibition, % at 12.3 µM; 360,000 tested, 1.1% active; AID 651610, 2012;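 active = mean replicate inhibition score of at least 50 and every replicate individually at or above 50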;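 also: 0% = plate neutral controls and 100% = maraviroc near 300 nM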
S100A4 MyoIIA: inhibitors of S100A4-myosin IIA peptide binding, primary screen, biochemical, fluorescence polarization, TAMRA-MyoIIA peptide; inhibition, % at 10.7 µM; 360,000 tested, 0.14% active;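 active = mean inhibition of at least 70% across replicates, with every replicate also reaching that level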
Target sequence (P26447 whole entry, looked up): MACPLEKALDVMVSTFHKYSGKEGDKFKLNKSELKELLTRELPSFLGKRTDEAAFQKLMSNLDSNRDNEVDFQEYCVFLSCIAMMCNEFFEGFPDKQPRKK
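assay system = human S100A4 monomer with TAMRA-labelled myosin IIA peptide | also added = labelled myosin peptide probe, 5 nM | incubation = 5 min between mix addition and reading | control set = DMSO and TFP controls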
Vif inh: HIV Vif self-association inhibitors, primary screen, imaging, HEK293T, single point; AID 602346, 2012; inhibition, % at 7.49 µM; HEK293T cells, Vif self-association by quenched fluorescence, 24 h; 340,000 tested, 0.35% active; in the data active = inhibition above about 50%, passing the limit was not always enough
FN deposition inh: inhibitors of fibronectin matrix deposition, primary screen, AH1F cells, Alexa488-fibronectin fluorescence, plate reader; AH1F fibroblasts, overnight; inhibition, % at 12.6 µM; 350,000 tested, 0.086% active; AID 743247, 2014;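 active = mean inhibition across replicates of 30% or more, regardless of how many single replicates reach that level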;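 also: positive control wells lacked labelled fibronectin entirely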
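Measured by – fluorescence 485/525 nm · System – AH1F fibroblast monolayer, labelled fibronectin deposition · Amount – 10000 cells per well · Buffer or medium – serum-reduced DMEM (2% serum) · Doses – single dose, pinned · Also added – fluorescent fibronectin at 24 nM final · Schedule – 1 h cell attachment, overnight exposure to compound and label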
rRNA inh HTS: reduced GFP signal of wild-type E. coli, primary screen, bacterial rRNA inhibitor project, GFP/RFP fluorescence, OD600, single point | E. coli WT GFP vs humanized-ribosome RFP mutants, 24 h; hits give low values; DMSO median 0, no signal -100 | GFP signal change (wild-type ribosome), % (test concentration not listed) | 350,000 tested, 1.6% active;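 active = significant combined selectivity score with lowered wild-type GFP, culture density cut under 30%, mutant RFP and density less affected; inactive = any of these conditions unmet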
miR122 inh: miR-122 Renilla sensor signal increase in Huh7, primary screen, miR-122 inhibitor project, cell-based, single point, plate reader. Huh7 miR-122 Renilla luciferase sensor, 48 h; neutral wells = 0, positive control = 100. activation (reporter increase), % at 12.5 µM. 340,000 tested, 0.3% active. AID 602342, 2012;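 active = mean replicate activation score at least 90 and every replicate individually at or above 90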;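 also: higher luciferase means less miR-122 activity so hits act as miR-122 inhibitors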
The depositor's hits bear a star; . = no result given; [ ] = dose if it differs, or a comment.

SMILES | HIV Env fusion | S100A4 MyoIIA | Vif inh | FN deposition inh | rRNA inh HTS | miR122 inh
Cn1c(=O)[nH]c2cc3ccccc3cc21 | 70* | . | 14 | 3 | . | -1
CO[C@H]1CN(C)C(=O)c2cc(NC(C)=O)ccc2OC[C@H](C)N(Cc2cncnc2)C[C@@H]1C | 8[16.7 µM] | -25 | . | -3 | 5 | -6[16.7 µM]
C=C1C(=O)O[C@@H]2C[C@@H](C)[C@@H]3C=CC(=O)[C@@]3(C)[C@@H](OC(C)=O)[C@H]12 | 129* | 3 | . | 39* | 1 | .
CCCn1nnnc1SCC(=O)N1CCCCC1 | 8 | 34 | 57* | 0 | 9 | .
CC(C)NC(=O)Nc1ccc2c(c1)C(=O)N([C@H](C)CO)C[C@@H](C)[C@@H](CN(C)C)O2 | -1[16.7 µM] | -3 | . | . | 4 | 0[16.7 µM]
CCCCCCCCCn1c2c(c(=N)c3c1CCC3)CCCC2 | . | . | -8 | . | . | -7
CC(=O)N1CCN(CCS(=O)(=O)c2cc(Cl)ccc2Cl)CC1 | -11 | -1 | 5 | 4 | 4 | -14
Cc1noc(C)c1NC(=O)Nc1ccc2c(c1)C(=O)N([C@@H](C)CO)C[C@H](C)[C@@H](CN(C)C(=O)Nc1ccccc1)OCCCC[C@H](C)O2 | -15[16.7 µM] | -4 | . | 5 | 0 | 6[16.7 µM]
COc1cccc(S(=O)(=O)Nc2ccc3c(c2)C(=O)N(C)[C@@H]2CC[C@H](CC(=O)O)O[C@H]2CO3)c1 | -21[16.7 µM] | . | . | -4 | 1 | 13[16.7 µM]
CC(=O)Nc1ccc(/C=C(\C#N)C(=O)NC2CCCCC2)cc1 | 4 | 3 | 1 | -1 | -26* | .
C/C(=N\Nc1ccc2nncn2n1)c1ccccn1 | -71 | -4 | 9 | -11 | -41 | 10
O=C(CCCN1C(=O)/C(=C/c2ccccc2Cl)SC1=S)N1CCCC1 | 4 | 1 | -4 | 5 | -40* | 2
Cn1cnc(S(=O)(=O)N2CC[C@@H]3[C@H]2c2cc(-c4cccc(F)c4)ccc2N[C@@H]3CO)c1 | . | 0 | . | -7 | -7 | 10[16.7 µM]
O=C(O)C[C@@H]1CC[C@H](NC(=O)c2ccccc2F)[C@@H](CO)O1 | 4[16.7 µM] | 12 | . | -2 | 5 | .
O=C(C[C@@H]1C[C@H]2c3cc(NC(=O)NC4CCCC4)ccc3O[C@H]2[C@@H](CO)O1)NCc1ccccn1 | . | 6 | . | -4 | -2 | .
CC(C)C[C@H]1CN(CCCC[C@@H]2CNC(=O)C(=O)N2Cc2ccccc2)C(=O)C(=O)N1Cc1ccccc1 | -36 | 90* | . | -6 | 1 | .
COc1ccc(NC(=O)/C(C#N)=C/c2cc(C)n(-c3ccc(N4CCOCC4)c([N+](=O)[O-])c3)c2C)cc1 | 16 | 1 | -16 | -4 | -6 | -4
COc1ccc(NC(=O)CNCCC2=CCCCC2)cc1 | 60* | -2 | 0 | 3 | 13 | -4
CC[C@@]1(C(=O)OC)N[C@H](CN(C)C(=O)c2ccc(C(C)(C)C)cc2)[C@@H]2C(=O)N(Cc3ccccc3)C(=O)[C@@H]21 | 79* | 14 | 1 | 8 | 19 | .
Cn1c(N2CCOCC2)c(/C=N/OC(=O)c2ccc(F)cc2)c2ccccc21 | 59* | . | -13 | 0 | . | -6

From PubChem BioAssay
